Converted amounts (≈) assume the structure as drawn. Marks after values point to notes of the source that are not given here. Non-standard residues stand in square brackets, D forms with d. Residues, ends and D or L forms follow the SMILES beside them.
Assays:
[1] = tested on: NSCLC patients; conditions: plus paclitaxel-carboplatin; cited from earlier work
[2] = tested on: NCI-H727 cells; assay: MTT proliferation assay, NCI-H727 cells; assay type: cell-based; conditions: Homo sapiens, NCI-H727, 48 h, read-out: IC50, proliferation
[3] = biological target: T1, ETAR (Homo sapiens, UniProt P25101); assay: 125I-ET-1 radioreceptor binding to NCI-H1975 cells
T1 sequence (P25101 21-427): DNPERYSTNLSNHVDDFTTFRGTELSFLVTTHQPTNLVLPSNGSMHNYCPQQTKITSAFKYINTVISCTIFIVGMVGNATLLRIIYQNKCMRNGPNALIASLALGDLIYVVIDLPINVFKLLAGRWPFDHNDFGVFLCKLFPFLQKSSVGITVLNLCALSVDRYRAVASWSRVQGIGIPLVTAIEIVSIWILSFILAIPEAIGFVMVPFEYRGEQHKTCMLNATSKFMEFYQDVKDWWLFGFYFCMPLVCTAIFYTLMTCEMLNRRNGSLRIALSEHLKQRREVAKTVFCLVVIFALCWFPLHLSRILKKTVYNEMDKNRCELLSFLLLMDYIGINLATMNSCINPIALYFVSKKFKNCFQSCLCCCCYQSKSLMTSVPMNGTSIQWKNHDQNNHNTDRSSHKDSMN

[4] = tested on: NCI-H838 cells; assay: MTT proliferation assay, NCI-H838 cells; assay type: cell-based; conditions: Homo sapiens, NCI-H838, 48 h, read-out: IC50, proliferation
[5] = tested on: A549 cells; assay: MTT proliferation assay, A549 cells; assay type: cell-based; conditions: Homo sapiens, A549, 48 h, read-out: IC50, proliferation
[6] = tested on: HER2; assay: Western blot of HER2 tyrosine phosphorylation in NCI-H838 cells; assay type: cell-based, human; conditions: for effect on HER2 transactivation caused by ET-1: NSCLC cells, concentration not given; for effect on HER2 transactivation caused by ET-1 / effect on basal P-HER2 or HER2: data not shown; for effect on basal P-HER2 or HER2: inhibitor alone; for effect on increase in HER2 phosphorylation caused by 100 nM ET-1: 10 μM inhibitor, 2 min ET-1
[7] = tested on: EGFR; assay: Western blot of EGFR tyrosine phosphorylation in NCI-H838 cells; assay type: cell-based, human; conditions: for effect on EGFR transactivation caused by ET-1: NSCLC cells, concentration not given; for effect on EGFR transactivation caused by ET-1 / effect on basal P-EGFR, EGFR: data not shown; for effect on basal P-EGFR, EGFR: inhibitor alone; for effect on increase in EGFR phosphorylation caused by 100 nM ET-1: 10 μM inhibitor, 2 min ET-1
[8] = biological target: T1, ETAR; assay: 125I-ET-1 radioreceptor binding to NCI-H838 cells
[9] = tested on: EGFR; assay: Western blot of EGFR tyrosine phosphorylation in NCI-H1975 cells; assay type: cell-based, human; conditions: 5 mM
Summary of the method: (§1)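 Lysates (Tris pH 7.5, vanadate) were either immunoprecipitated with anti-phosphotyrosine antibody (400 µg protein) or loaded directly (20 µg) and probed with anti-PY1068-EGFR or anti-[…]-HER2. ECL bands were quantified by densitometry as mean % tyrosine phosphorylation.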

[10] = tested on: reactive oxygen species in NCI-H838 cells; assay: Reactive oxygen species in H2DCF labeled NCI-H838 cells; assay type: cell-based, human
Summary of the method: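 NCI-H838 cells were plated at 30,000/well and cultured overnight. They were loaded with 10 µM H2DCF for 1 h and washed 3 times in serum-free SIT medium. Test compound (5 mM or 10 µM) was added 30 min before 10 µM H2O2. Fluorescence (ex 485, […]) was read 0.5 h after stimulus and expressed as relative fluorescence, mean ± S.D. of 8 determinations.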

[11] = tested on: HER2; assay: Western blot of HER2 tyrosine phosphorylation in NCI-H1975 cells; assay type: cell-based, human; conditions: 5 mM
Summary of the method: as §1

[12] = tested on: cytosolic Ca2+ in SC-A1 cells; conditions: cited from earlier work
[13] = tested on: NCI-H838 cells; assay: Clonogenic assay, NCI-H838 cells; assay type: cell-based, human; conditions: gefitinib 1 ug/ml; for reduction of colony number: absence of exogenous ET-1, BQ123 1 μM; for Colony number: in the presence of ET-1 10 nM, BQ123/BQ788 1000 nM, 2 weeks
[14] = tested on: cytosolic Ca2+ in NCI-H1975 cells; assay: Cytosolic Ca2+ in Fura-2AM loaded NCI-H1975 cells; assay type: cell-based, human; conditions: for antagonism of the Ca2+ increase caused by 10 nM ET-1: 1000 nM antagonist; for effect on basal cytosolic Ca2+: 1000 nM antagonist alone
Summary of the method: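 NCI-H1975 cells were detached with trypsin-EDTA and loaded with Fura-2AM in SIT medium (2.5 × 10^6 cells/ml) at 37°C for 30 min. Cells were spun at 1000 × g for 5 min, resuspended at 2.5 × 10^6/ml and placed in a stirred quartz cuvette at 37°C.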

[15] = tested on: NSCLC patients; conditions: zibotentan or zibotentan plus pemetrexed; cited from earlier work
[16] = addition alone (ET-1 100 nM, H2O2 10 μM, Tiron 5 mM, ZD4054 10 μM), 0.5 hr, None = 100
[17] = with H2O2 10 μM, Tiron or ZD4054 added 0.5 h before, read 0.5 hr after H2O2

CCCCN(CCCC)C(=O)CN1C[C@H](c2ccc3c(c2)OCO3)[C@@H](C(=O)O)[C@@H]1c1ccc(OC)cc1 [atrasentan]
tolerability [1]: well tolerated

CS(=O)(=O)CCNCc1ccc(-c2ccc3ncnc(Nc4ccc(OCc5cccc(F)c5)c(Cl)c4)c3c2)o1 [Lapatinib, lapatinib]
IC50 [2]: 0.5 µg/mL (≈ 0.86 µM) | IC50 [3]: > 10000 nM | IC50 [4]: 1 µg/mL (≈ 1.72 µM) | IC50 [5]: 2 µg/mL (≈ 3.44 µM) | effect on HER2 transactivation caused by ET-1 [6]: inhibited | effect on EGFR transactivation caused by ET-1 [7]: inhibited | IC50 [8]: > 10000 nM

O=S(=O)(O)c1cc(O)c(O)c(S(=O)(=O)O)c1 [Tiron]
effect on increase in EGFR tyrosine phosphorylation caused by ET-1 [9]: inhibited significantly | % Fluorescence intensity [10, 16]: 99 ± 7 ^aa^, ^bb % | % Fluorescence intensity [10, 17]: 171 ± 12 ^bb % | effect on basal P-HER2 or HER2 [6]: no effect | effect on basal P-EGFR, EGFR [7]: no effect | effect on increase in HER2 tyrosine phosphorylation caused by ET-1 [11]: inhibited significantly

CC(C)C[C@@H]1NC(=O)[C@@H](C(C)C)NC(=O)[C@@H]2CCCN2C(=O)[C@@H](CC(=O)O)NC(=O)[C@@H](Cc2c[nH]c3ccccc23)NC1=O [BQ123] (cyclo(L[dW][dD]P[dV]); ring closure inferred)
IC50 [3]: 1.5 ± 0.03 nM | effect on the Ca2+ increase caused by ET-1 [12]: reversed | effect on HER2 tyrosine phosphorylation caused by 100 nM ET-1 ([6]; 0.1 μM antagonist): little effect | effect on HER2 tyrosine phosphorylation caused by 100 nM ET-1 ([6]; 1 μM or 10 μM antagonist): significantly reduced | reduction of colony number [13]: 22% | Colony number [13]: 37 ± 2 ^a | effect on EGFR tyrosine phosphorylation caused by 100 nM ET-1 ([7]; 0.1 μM antagonist): little effect | effect on EGFR tyrosine phosphorylation caused by 100 nM ET-1 ([7]; 1 μM or 10 μM antagonist): significantly reduced | antagonism of the Ca2+ increase caused by 10 nM ET-1 [14]: blocked | effect on basal cytosolic Ca2+ [14]: did not alter | IC50 [8]: 1 ± 0.2 nM

CC(=O)N[C@@H](CS)C(=O)O [Nacetylcysteine]
effect on HER2 transactivation caused by ET-1 [6]: inhibited | effect on EGFR transactivation caused by ET-1 [7]: inhibited

COc1cc2ncnc(Nc3ccc(F)c(Cl)c3)c2cc1OCCCN1CCOCC1 [Gefitinib, gefitinib]
effect on HER2 transactivation caused by 100 nM ET-1 ([6]; 10 μg/ml): significantly reduced | reduction of colony number [13]: 50% | Colony number [13]: 32 ± 3 ^aa

COc1ccc2c(c1)CC[C@@H]1[C@@H]2CC[C@]2(C)[C@@H](NCCCCCCN3C(=O)C=CC3=O)CC[C@@H]12 [U73122]
effect on the Ca2+ increase caused by ET-1 [12]: reversed

COc1nc(C)cnc1NS(=O)(=O)c1cccnc1-c1ccc(-c2nnco2)cc1 [ZD4054, zibotentan]
overall survival [15]: no differences | IC50 [4]: 50 µg/mL (≈ 118 µM) | IC50 [5]: 45 µg/mL (≈ 106 µM) | % Fluorescence intensity [10, 16]: 105 ± 6 ^aa^, ^bb % | % Fluorescence intensity [10, 17]: 351 ± 22 ^aa % | effect on HER2 transactivation caused by ET-1 [6]: inhibited | effect on EGFR transactivation caused by ET-1 [7]: inhibited

CNC(=O)[C@H](Cc1c[nH]c2ccccc12)NC(=O)[C@@H](CC(=O)NO)CC(C)C [GM6001]
effect on increase in HER2 phosphorylation caused by 100 nM ET-1 [6]: inhibited significantly | effect on basal P-HER2 or HER2 [6]: no effect | effect on increase in EGFR phosphorylation caused by 100 nM ET-1 [7]: inhibited significantly | effect on basal P-EGFR, EGFR [7]: no effect

CCCC[C@@H](NC(=O)[C@@H](Cc1cn(C(=O)OC)c2ccccc12)NC(=O)[C@H](CC(C)(C)C)NC(=O)N1[C@H](C)CCC[C@@H]1C)C(=O)O [BQ788]
IC50 [3]: 25 ± 3 nM | effect on HER2 transactivation caused by ET-1 [6]: little effect | Colony number [13]: 46 ± 4 | effect on EGFR transactivation caused by ET-1 [7]: little effect | antagonism of the Ca2+ increase caused by 10 nM ET-1 [14]: did not antagonize | effect on basal cytosolic Ca2+ [14]: had no effect | IC50 [8]: 20 ± 2 nM

COC(=O)C1=C(C)NC(C)=C(C(=O)OC)C1c1ccccc1[N+](=O)[O-] [nifedipine]
effect on the Ca2+ increase caused by ET-1 [12]: reversed

CC(C)(C)n1nc(-c2ccc(Cl)cc2)c2c(N)ncnc21 [PP2]
effect on increase in HER2 phosphorylation caused by 100 nM ET-1 [6]: inhibited significantly | effect on basal P-HER2 or HER2 [6]: no effect | effect on increase in EGFR phosphorylation caused by 100 nM ET-1 [7]: inhibited significantly | effect on basal P-EGFR, EGFR [7]: no effect

OO [H2O2]
% Fluorescence intensity [10, 16]: 401 ± 37 ^aa %
